Measured values reported in publication PMC4351917 (Journal of medicinal chemistry, 2014).
Marks after values point to notes of the source that are not given here. One block for each compound: values may come before it.

Tests used:
[1] = Lipophilicity by RP-HPLC retention factors; assay type: physicochemical; details: for log kw: 0.1% TFA water/MeOH, values extrapolated to 0% MeOH; for log k30: mobile phase containing 30% MeOH
[2] = system: A549 (nonsmall cell lung cancer); details: read-out: IC50, 96 h A549; MTT assay, exposure 96 h; cited from earlier work
[3] = Stability in aqueous media under physiologically relevant conditions; assay type: physicochemical; details: PBS (pH 7.4 and 6.0), 37 °C, 0.5 mM
How it was run: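 Each complex (0.5 mM) was incubated at 37 °C for 24 h in water, PBS pH 7.4, PBS pH 6.0 and 0.05 M HCl (pH 1.5). Samples taken at 1 and 24 h were analysed by isocratic RP-HPLC on a C18 column at 25 °C, with 0.1% TFA water/MeOH adjusted for elution within 15 min and UV detection at 210 nm.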

[4] = Platinum concentration in mouse tissues and serum by ICP-MS; assay type: in vivo, Balb/c mice; details: for serum platinum level: CT-26 mice
CH1 (ovarian carcinoma) [5] = details: read-out: IC50, 96 h CH1; MTT assay, exposure 96 h; cited from earlier work
SW480 (colon carcinoma) [6] = details: read-out: IC50, 96 h SW480; MTT assay, exposure 96 h; cited from earlier work
CH1 (ovarian carcinoma) [7] = test: MTT cytotoxicity assay, CH1; assay type: cell-based, human; details: CH1 cells
How it was run: (§1)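 Adherent cells grown in MEM with 10% FBS, pyruvate, NEAA and glutamine, without antibiotics. Seeded per well at 1.0 × 10³ for CH1 and 2.0 × 10³ for SW480, then settled for 24 h. Serial dilutions of test compound in medium were applied for 96 h continuous exposure at 37 °C. MTT was added for 4 h, formazan dissolved in DMSO, and read at 550 nm (ref 690 nm). IC₅₀ was interpolated from concentration–effect curves, ≥3 independent experiments in triplicate.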

SW480 (colon carcinoma) [8] = test: MTT cytotoxicity assay, SW480; assay type: cell-based, human; details: SW480 cells
How it was run: as §1

Aqueous solubility = assay type: physicochemical; details: water
[9] = Reduction by sodium ascorbate, RP-HPLC; assay type: physicochemical; details: 15-fold excess sodium ascorbate
[10] = system: L1210 murine leukemia cells; test: Antileukemic activity in vivo; parameters: species or system female DBA/2J × Balb/c SCID F1 mice; details: L1210 leukemia-bearing mice
[11] = General toxicity in the animal experiments; details: all in vivo experiments, 10-30 mg/kg i.p., mice
How it was run: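 Test compound in water, given i.p. L1210 model: female DBA/2J × Balb/c SCID F1 mice, 1 × 10⁵ cells i.p. on day 0, dosed 10, 20, 30 mg/kg on days 1, 5, 9, with daily observation and body weight. CT-26 model: female Balb/c mice aged 6–8 weeks, 5 × 10⁵ cells s.c. into the flank, 30 mg/kg on days 4, 7, 11, 14, with daily distress checks.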

[12] = 9 mg/kg i.v. days 4, 7, 11, 14, day 15
[13] = 30 mg/kg i.p. days 4, 7, 11, 14, day 15

- log kw [1]: 1.28 ± 0.01
- log k30 [1]: 0.28 ± 0.01
Compound: NCCN.O=C1[O][Pt]2([O]C(=O)C13CCC3)[O]C(=O)C1(CCC1)C(=O)[O]2 [1d, (OC-6-22)-Bis(1,1-cyclobutanedicarboxylato)ethane-1,2-diamineplatinum(IV)]

Compound: N.N.O=C([O-])C1(C(=O)[O-])CCC1.[Pt+2] [carboplatin, reference compound]
- log kw [1]: −0.36 ± 0.04^c
- log k30 [1]: −0.80 ± 0.01
- IC50 [2]: 91 ± 10 µM

Compound: CCN.CCN.O=C([O-])CC(=O)[O-].O=C([O-])CC(=O)[O-].[Pt+4] [2b, (OC-6-22)-Bis(ethylamine)bis(malonato)platinum(IV)]
- decomposition after 24 h of incubation in PBS solution [3]: < 10%

Compound: O=C1[O][Pt]2([NH][C@@H]3CCCC[C@H]3[NH]2)[O]C1=O [oxaliplatin, reference compound]
- serum platinum level ([4]; 9 mg/kg i.v. days 4, 7, 11, 14, 24 h after last application): ~ 0.3 μg/mL
- platinum in kidney [4, 12]: ~ 4.5 μg/g
- platinum in liver [4, 12]: ~ 2 μg/g
- IC50 [2]: 0.98 ± 0.21 µM
- IC50 (CH1 (ovarian carcinoma) [5]): 0.18 ± 0.01 µM
- IC50 (SW480 (colon carcinoma) [6]): 0.29 ± 0.05 µM

Compound: (OC-6-22)-((1R,2R)-Diaminocyclohexane)bis(malonato)-platinum(IV) [4b]
- log kw [1]: −0.11 ± 0.01
- log k30 [1]: −0.65 ± 0.02
- times more potent than 1b (CH1 (ovarian carcinoma) [7]; versus 1b): 4 times
- times more potent than 2b (CH1 (ovarian carcinoma) [7]; versus 2b): 12 times
- potency relative to 3b (CH1 (ovarian carcinoma) [7]; versus 3b): twice as potent
- activity relative to 5b (CH1 (ovarian carcinoma) [7]; versus 5b): same activity
- times more active than 1b, 2b, and 3b (SW480 (colon carcinoma) [8]; versus 1b, 2b and 3b): at least 8 times
- times more active than 5b (SW480 (colon carcinoma) [8]; versus 5b): 6 times
- decomposition after 24 h of incubation in PBS solution [3]: no decomposition products were observed
- aqueous solubility (Aqueous solubility): > 15 mM
- complex still in its native form ([9]; PBS pH 7.4, 37 °C, after 20 h): more than 90%
- complex intact ([9]; unbuffered water, 37 °C, after 24 h): ~ 95%
- effect on survival ([10]; 10 mg/kg i.p. on days 1, 5, 9): no effect on the survival
- mice being cured ([10]; 30 mg/kg i.p. on days 1, 5, 9, n = 4): 3/4
- serum platinum level ([4]; 30 mg/kg i.p. days 4, 7, 11, 14, 24 h after last application): ~ 3 μg/mL
- platinum in kidney [4, 13]: ~ 10.5 μg/g
- platinum in liver [4, 13]: ~ 15 μg/g
- platinum in lung [4, 13]: ~ 5 μg/g
- platinum in sciatic nerve [4, 13]: ~ 1.8 μg/g
- platinum in tumor tissue [4, 13]: ~ 5 μg/g
- serum platinum circulation compared to oxaliplatin-treated mice ([4]; 4b 30 mg/kg i.p. versus oxaliplatin 9 mg/kg i.v., 24 h after last application): 10 times
- tolerability / signs of toxicity (fatigue, weight loss) [11]: well-tolerated with no signs of toxicity

- log kw [1]: 1.63 ± 0.04
- log k30 [1]: 0.68 ± 0.01
Compound: CC(=O)[O][Pt]([NH2])([Cl])([Cl])([NH]C1CCCCC1)[O]C(C)=O [satraplatin, reference compound]
